Screens deposited in PubChem BioAssay by several laboratories.
Rev-erbA mod = Rev-erb alpha (human) modulation; P20393; Rev-erbα–FITC-DNA binding, fluorescence polarization, 90 min; activity, % at 10 µM; 370,000 tested, 0.79% active;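 active = activity above about 14%, limit read from the data; passing the limit was not always enough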;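 also: 0% = DMSO wells with 35 nM protein and 100% = DMSO wells with 750 nM protein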
MC4R antag cAMP = antagonists of human melanocortin 4 receptor (MC4R); P32245; 360,000 tested, 0.48% active; inhibition, % at 6.5 µM; AID 540295; MC4R-expressing cells, MTII-stimulated cAMP, LANCE TR-FRET;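 active = inhibition above its plate's cutoff, the mean of tested wells on that plate plus 3 SD, cut at about 29% in these data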;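 also: 0% = Melanotan II alone and 100% = Melanotan II plus saturating MCL0020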
Target sequence (P32245 whole entry, looked up): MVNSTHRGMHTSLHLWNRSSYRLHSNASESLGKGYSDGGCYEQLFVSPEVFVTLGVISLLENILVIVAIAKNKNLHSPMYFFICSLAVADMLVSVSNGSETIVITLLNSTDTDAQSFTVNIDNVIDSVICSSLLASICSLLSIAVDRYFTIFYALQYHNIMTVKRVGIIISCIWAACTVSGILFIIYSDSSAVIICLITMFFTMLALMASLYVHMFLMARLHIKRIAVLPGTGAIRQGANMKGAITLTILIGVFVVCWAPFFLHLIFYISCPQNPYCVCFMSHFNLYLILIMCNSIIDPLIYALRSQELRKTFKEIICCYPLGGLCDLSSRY
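System: U2OS cells stably expressing human melanocortin 4 receptor (MC4R). Reagent: Melanotan II challenge after compound preincubation. Doses: 6.5 µM. Times: 30-min compound, 1-h challenge, 1-h detection, room temperature. Measured by: TR-FRET with Eu-cAMP and labeled anti-cAMP, 671 nm. Replicates: singlicate.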
NR2E3 ag-1 = agonists of human NR2E3 nuclear receptor. Q9Y5X4. CHO-S Gal4-NCOR/VP16-NR2E3 two-hybrid, luciferase. inhibition of corepressor binding, % at 3.98 µM. 360,000 tested, 0.35% active;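 active = inhibition above the mean of all tested compounds plus 3 SD, cut at about 70% in these data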;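 also: 0% = DMSO with NR2E3 transfected cells and 100% = cells lacking NR2E3 construct; higher means lower luciferase signal from less NR2E3 corepressor binding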
Target sequence (Q9Y5X4 whole entry, looked up, the tested form may be a part): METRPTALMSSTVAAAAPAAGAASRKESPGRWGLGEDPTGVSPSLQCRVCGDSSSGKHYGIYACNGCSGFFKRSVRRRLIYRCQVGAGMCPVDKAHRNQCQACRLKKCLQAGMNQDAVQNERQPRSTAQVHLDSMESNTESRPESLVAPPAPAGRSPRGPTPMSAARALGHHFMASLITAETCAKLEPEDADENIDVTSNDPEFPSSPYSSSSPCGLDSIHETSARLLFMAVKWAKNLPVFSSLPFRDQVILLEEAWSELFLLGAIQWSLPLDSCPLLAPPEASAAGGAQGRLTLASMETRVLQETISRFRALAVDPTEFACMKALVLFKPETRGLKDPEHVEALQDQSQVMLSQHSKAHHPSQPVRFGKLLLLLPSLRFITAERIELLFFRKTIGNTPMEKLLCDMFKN
NR2E3 ag-2 = agonists of human nuclear receptor NR2E3 | Q9Y5X4 | GST-NR2E3/biotin-RetCOR TR-FRET, 1536-well | inhibition of corepressor binding, % at 4.78 µM | 320,000 tested, 0.12% active;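 active = percent inhibition above the cutoff of mean plus 3 SD of all tested compounds, set per screening campaign, cut at about 20% in these data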;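 also: 0% = DMSO wells and 100% = biotin wells as full block of FRET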
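Test system: GST-NR2E3 and biotin-RetCOR proteins | Quantity: 1.35 nM GST-tagged NR2E3 final | Medium: Tris pH 7.5 | Also added: 7 nM biotin-RetCOR | Dosing: Compound at 4.8 µM, single dose | Timing: 5 h at 4 °C | Detection: Time-resolved FRET | Read-out basis: Percent inhibition | Benchmarks: Biotin wells as high control, 0.6% DMSO wells as low control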
MC4R ag barr = human MC4R agonism via beta-arrestin; activation, % at 8.9 µM; 360,000 tested, 0.98% active; P32245; U2OS MC4R beta-arrestin complementation, luminescence; percent of melanotan II response, DMSO zero;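 active = activation above a per-plate cutoff, the mean activation of sample wells on that plate plus 3 SD, cut at about 8% in these data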
PG9 Ab binder = PG9 antibody binding by small molecule. TR-FRET gp120-PG9 antibody binding. inhibition, % at 6.7 µM. 360,000 tested, 0.43% active. AID 624416; in the data active = inhibition above about 8.5%
MC4R barr ag = human MC4R beta-arrestin agonism confirmation; shares compounds with MC4R ag barr; U2OS MC4R beta-arrestin recruitment, luminescence; scaled DMSO 0%, Melanotan II 100%; activation, % at 8.9 µM; 2,400 tested, 31% active; AID 602192;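 active = mean activation across replicates above the hit cutoff set in the earlier primary screen, cut at about 8% in these data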
MOR DOR agonist = activates mu-delta opioid heterodimer, MC4R agonist counter-screen | shares compounds with MC4R ag barr | U2OS PathHunter beta-arrestin, beta-gal luminescence; percent of deltorphin B response, DMSO zero | activation, % at 9.2 µM | 2,400 tested, 5.8% active;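 active = mean activation across replicates exceeds the hit threshold derived in the earlier primary screen, cut at about 18% in these data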;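 also: 100% = deltorphin B at 0.9 µM final and 0% = DMSO alone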
The depositor's hits bear a star; · = no result given. The list is not random: actives were taken first. Their share in the collection is about 2.7%.

SMILES | Rev-erbA mod | MC4R antag cAMP | NR2E3 ag-1 | NR2E3 ag-2 | MC4R ag barr | PG9 Ab binder | MC4R barr ag | MOR DOR agonist
Cc1cc(-c2nnc(SCC(=O)Nc3nc(-c4ccccc4)cs3)o2)no1 | -5 | 0 | 5 | 1 | 3 | 2 | · | ·
NC(c1csc(Nc2ccc(C(=O)c3ccccc3)cc2)n1)C1CCCCC1 (centres undefined) | -1 | 4 | 19 | · | 11* | 0 | 23* | 25*
COc1cccc(NC(=O)c2cccc(Cl)c2)c1 | 0 | 3 | -119 | 4 | -1 | 0 | · | ·
CC(=O)N1c2ccc(S(=O)(=O)NCC3CCC(C(=O)Nc4ncccc4C)CC3)cc2CC1C (centres undefined) | -1 | 8 | -11 | -5 | -3 | 0 | · | ·
CCc1ccc([C@@H]2CC=C(C(=O)O)[C@H](c3ccc(C)cc3)N2S(=O)(=O)c2ccc(C)cc2)cc1 | -4 | 7 | 46 | · | 0 | 0 | · | ·
O=C(COC(=O)/C=C/c1cccc(C(F)(F)F)c1)NC(=O)NCc1ccco1 | 3 | -5 | 7 | · | 15* | -1 | 3 | 7
Cc1cccc(CCNC(=O)c2cc(S(=O)(=O)N3CCOCC3)cn2C)c1 | 3 | 11 | -1 | 3 | 0 | -1 | · | ·
Cc1cc(=O)[nH]c(SCc2ccc(Cl)cc2Cl)n1 | 2 | 13 | 21 | -2 | 0 | -3 | · | ·
Cc1cccc(OCc2nnc(NC(=O)Cc3cccs3)s2)c1 | 1 | -5 | -7 | 3 | 34* | 2 | 9.9* | 9
CCCn1c(SCC(=O)N2N=C3/C(=C/c4ccc(OC)cc4)CCCC3C2c2ccc(OC)cc2)n[nH]c1=O (centres undefined) | 0 | 6 | -3 | 0 | 13* | -3 | 14* | 9
S=c1[nH]nc(C2CC2c2ccc(Cl)cc2)n1-c1ccc(Cl)cc1 (centres undefined) | -1 | 1 | 6 | 1 | 11* | -1 | 4 | 7
Cc1ccc(C(=O)NCCc2cc3ccc(C)c(C)c3[nH]c2=O)cc1[N+](=O)[O-] | 2 | 7 | 1 | -2 | 9.6* | -1 | 1 | 3
Cn1c(=O)oc2cc(S(=O)(=O)NCCC(=O)N3CCN(c4ccccc4)CC3)ccc21 | 6 | -1 | 16 | -6 | -2 | 0 | · | ·
CN(CCNC(=O)c1cc2c(=O)n(C)c3ccccc3c2n1C)Cc1ccccc1 | -3 | 10 | -22 | 0 | 0 | 1 | · | ·
COc1cccc(/C=N/NC(=S)NC2CC3CCC2C3)c1OC (centres undefined) | -1 | 4 | -19 | 3 | -1 | -2 | · | ·
CC(C)CC(=O)Nc1ccc(C(=O)Cn2nc(C(=O)O)c3ccccc3c2=O)cc1 | 6 | 9 | -13 | 2 | -1 | 0 | · | ·
O=S(=O)(N(Cc1ccccc1)[C@@H](CO)Cc1ccccc1)N(Cc1ccccc1)[C@@H](CO)Cc1ccccc1 | 4 | 13 | -1 | · | 13* | 1 | 5 | 5
COc1ccc(-c2csc(-n3ncc(-c4ccccn4)c3N)n2)cc1 | -5 | 9 | -59 | 3 | 0 | -2 | · | ·
Cc1ccc(-n2c(SCC(=O)Nc3ccccc3-c3ccccc3)nnc2-c2ccccc2)cc1 | -5 | · | · | · | · | · | · | ·
Clc1ccccc1/C=N/NC1=Nc2cccc3cccc1c23 | 13 | -19 | -118 | -3 | 18* | -2 | 25* | 8
COc1cccc(Oc2cnc(N)nc2-c2ccc(OC)cc2O)c1 | 12 | -10 | -77 | 8 | 0 | 0 | · | ·
O=C(Cc1ccccc1)Nc1ccc(S(=O)(=O)N2CCOCC2)cc1 | -3 | 15 | -2 | 2 | 1 | -1 | · | ·
COc1cc(/C=C2/CC/C(=C/c3ccc(O)c(OC)c3)C2=O)ccc1O | -2 | -12 | -5 | 1 | 55* | -2 | 32* | 18*
OCCN1CCN(c2nc(-c3ccccc3)nc3c2oc2ccccc23)CC1 | 0 | 2 | -16 | -1 | 23* | 0 | 15* | 11
CCCOC(=O)c1cccc(Nc2nc(-c3cccnc3)nc3ccccc23)c1 | 9 | 21 | 5 | 6 | 26* | -1 | 17* | 11
SMILES | Rev-erbA mod | MC4R antag cAMP | NR2E3 ag-1 | NR2E3 ag-2 | MC4R ag barr | PG9 Ab binder | MC4R barr ag | MOR DOR agonist
O=C(N/N=C/c1ccc(OC(=O)c2ccccc2)cc1)c1cccnc1 | -4 | -13 | -9 | 3 | -3 | 2 | · | ·
CCc1ccc(N=C2NC(=O)/C(=C/c3cc(OC)c(O)c(OC)c3)S2)cc1 | 1 | 2 | -5 | · | 14* | -1 | 13* | 7
O=c1oc2ccccc2cc1-c1cn2ccccc2n1 | 2 | -2 | -59 | 1 | 11* | 0 | 1 | 5
c1ccc(COc2ncnc3c2ncn3CCCN2CCN(Cc3cccc4ccccc34)CC2)cc1 | 4 | 13 | -17 | · | 20* | 0 | 10* | 7
CCOc1ccccc1NC(=O)C1C(c2ccccc2)C1(Cl)Cl (centres undefined) | -3 | 10 | 15 | · | 1 | -3 | · | ·
CCCOc1ccc2c(c1)C(=NN=C(N)N)c1cc(OCCC)ccc1-2 | 1 | 7 | 19 | 4 | 14* | 2 | 11* | 9
O=C1c2ccccc2C(=O)c2c(Nc3ccc(CCO)cc3)ccc(O)c21 | -7 | 12 | -28 | -14 | 19* | -13 | 6 | 6
O=C1NC2(NN1c1ccccc1)C1CC3CC(C1)CC2C3 (centres undefined) | 5 | 15 | 3 | 4 | 18* | 1 | 3 | 5
CCOC(=O)c1ccc(NC(=O)N2CCN(c3ccccn3)CC2)cc1 | 2 | -1 | -13 | 2 | -1 | 0 | · | ·
CC(C(=O)NCc1ccco1)c1ccc([N+](=O)[O-])cc1 (centres undefined) | 1 | 2 | 21 | 0 | 1 | 2 | · | ·
COC(=O)c1cc(CSc2ncnc3sccc23)oc1C | 1 | 13 | -92 | 3 | -1 | 0 | · | ·
NC(c1csc(Nc2cc(Oc3ccccc3)ncn2)n1)C1CCCCC1 (centres undefined) | -8 | -3 | 18 | · | 10* | 2 | 28* | 20*
O=C(Nc1ccc(Br)cc1)c1ccc(CSC2=NCCS2)cc1 | 10 | 1 | -17 | 1 | 29* | 2 | 3 | 13
O=C(Nc1ccc(N2CCOCC2)cc1)c1ccc2nc(-c3ccco3)c(-c3ccco3)nc2c1 | -6 | -14 | -14 | 0 | 10* | -2 | -1 | 17
COc1cccc(-c2cnc3c(NC(C)=O)cc(-c4ccc(S(C)(=O)=O)cc4)cn23)c1 | 6 | 11 | 15 | · | 11* | 1 | 14* | 2
CCN(CC)c1ccc(/C=N/NC(=O)Cc2nnc(NC(=O)Nc3ccccc3)s2)cc1 | 4 | 1 | -18 | 2 | 11* | -1 | 0 | 2
